# Source: PubChem BioAssay AID504383 (The Scripps Research Institute Molecular Screening Center, 2011)
# Screen size: about 2,500 compounds; about 1,200 (48%) were called active.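 How the source made its calls: active means mean activation above the low control average plus 3 SD, as set in the primary screen (cut at about 12% in these data); inactive means the rest.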 So high a share suggests a set chosen from earlier hits. The list shows a part of the results.
# Target: Troponin I, cardiac muscle (Homo sapiens) + Troponin T, cardiac muscle (Homo sapiens) + Troponin C, slow skeletal and cardiac muscles (Homo sapiens) (UniProt P19429+P45379+P63316)
# Test: calcium sensitizers of cardiac thin filaments – biochemical, IANBD-TnC fluorescence, triplicate, confirmation (AID 504383);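 further: 0% = DMSO at 0.472 mM calcium and 100% = DMSO at 2.9 mM calcium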
# Settings: IANBD-labeled cardiac RTF, Ca2+ sensitivity fluorescence; at 7.2 µM; stronger effect = higher value; scaled from EC20 to saturating calcium; tested at EC20 calcium, 0.472 mM
# Summary of the method: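 Assay system: labelled regulated thin filaments / Timing: 15 min at 25 °C / Detection: fluorescence intensity of labelled filaments / Measure: fluorescence gain scaled between EC20 and EC100 calcium controls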
row,SMILES,activation
1,CN(N=Nc1nc[nH]c1C(=O)NN)C1CCCCC1,12.9% (active)
2,COc1ccc(C2c3ccc(O)cc3Oc3ncn(CCCO)c(=N)c32)cc1OC (stereo unspecified),6.69% (inactive)
3,CN(C)c1ccc(/C=C2\SC(=S)N(Nc3ncc(C(F)(F)F)cc3Cl)C2=O)cc1,7.16% (inactive)
4,Cn1c(=O)c(NCCO)c2c3c(cccc31)C(=O)c1ccccc1-2,4.78% (inactive)
5,Clc1cccc(C[n+]2cc(-c3ccccc3)n3c2CCC3)c1,4.21% (inactive)
6,COc1ccccc1C(=O)NN(C)C1=NS(=O)(=O)c2ccccc21,7.92% (inactive)
7,CCOc1ccc(Nc2nc(N)c([N+](=O)[O-])c(NCc3ccccc3)n2)cc1,7.49% (inactive)
8,Cn1cnnc1Sc1nc2ccccc2nc1NS(=O)(=O)c1ccccc1,26.2% (active)
9,CC(=O)c1cccc(NC(=S)NC2CCCCC2)c1,8.2% (inactive)
10,COc1cc(Cl)c(S(=O)(=O)NCc2ccccn2)cc1Cl,7.75% (inactive)
11,O=C(C1=NN(c2ccccc2)C2C(=O)N(c3ccc(Cl)cc3)C(=O)C12)c1ccccc1 (stereo unspecified),2.79% (inactive)
12,CCN1C(=O)c2cccc3c(NC(=O)c4ccc5c(c4)OCCO5)ccc1c23,1730% (active)
13,COc1ccc(CC(=O)NCc2csc(-c3cccs3)n2)cc1OC,5.67% (inactive)
14,Cc1ccc(CNC(=O)CC(C)S(=O)(=O)c2ccc3c(c2)NC(=O)CS3)o1 (stereo unspecified),354% (active)
15,Nc1ccc2nc(-c3ccccc3)cnc2c1,83.1% (active)
16,O=C1c2cccc3c(N4CCCCC4)ccc(c23)C(=O)N1c1ccc(O)cc1,10.7% (inactive)
17,CN(C)c1ccc(C2C=C(c3ccc(Cl)cc3OC(F)F)Nc3ncnn32)cc1 (stereo unspecified),80% (active)
18,O=C(C1=NN(c2ccccc2)C2C(=O)N(c3ccccc3)C(=O)C12)c1ccccc1 (stereo unspecified),3.95% (inactive)
19,N#CC1=C(N)SC(N)=C(C#N)C1CCc1ccccc1,0.43% (inactive)
20,CCCn1c(=N)n(CC(O)c2ccco2)c2ccccc21 (stereo unspecified),2.41% (inactive)
21,C=C1CCN(C(CC(C)C)C(=O)OC)S(=O)(=O)c2ccccc21 (stereo unspecified),4.69% (inactive)
22,COc1ccc(/C=N/N=C2/CC(C)(C)Cc3n[nH]c(=O)cc32)cc1,955% (active)
23,O=C(Nc1ccc2c(c1)OCCO2)c1cccc(Cl)c1Cl,77.8% (active)

row,SMILES,activation
1,COc1cc(/C=C/C=C2/CC/C(=C/C=C/c3ccc(O)c(OC)c3)C2=O)ccc1O,19.4% (active)
2,CCC(CC)c1nnc(NC(=O)/C=C/c2ccco2)s1,18.8% (active)
3,O=C(NN1C(=O)/C(=C/c2ccc(O)cc2)SC1=S)c1ccccc1O,9.61% (inactive)
4,COc1ccc(Br)cc1S(=O)(=O)Nc1ncccc1C,68.3% (active)
5,Cc1cccc(N2C(=O)c3cccc4c(N(C)CCO)ccc(c34)C2=O)c1,6.7% (inactive)
6,CCOc1c2ccc(C(=O)NCCc3cccs3)cc2nn1CC,9.3% (inactive)
7,CCOC(=O)CC1=NS(=O)(=O)c2ccccc2N1,9.51% (inactive)
8,CN(C)c1ccc2nc3c(=O)[nH]c(=O)nc-3n(CC(O)C(O)C(O)CO)c2c1 (stereo unspecified),10.2% (inactive)
9,O=C(CS(=O)(=O)c1cn(Cc2ccc(F)cc2)c2ccccc12)N1CCOCC1,1.62% (inactive)
10,Cc1c(Cl)c([N+](=O)[O-])nn1CC(=O)N1CCN(C23CC4CC(CC(C4)C2)C3)CC1,12% (active)
11,Cc1ccc(/C=C2\CCC3=C2OC(N)=C(C#N)C3c2ccc(C)cc2)cc1 (stereo unspecified),11% (inactive)
12,CCC1Oc2ccc(C)cc2N(CC(=O)NCc2cccs2)C1=O (stereo unspecified),-5.95% (inactive)
13,C[C@@H]1CC=C[C@H]2[C@H]1C(=O)N(Cc1ccccc1)[C@H]2c1ccc(-c2cc3ccccc3s2)cc1F,3.06% (inactive)
14,O=C(O)CCC(=O)NNC(=O)c1ccc(-c2ccccc2)cc1,104% (active)
15,O=C(NC(=S)NCCN1CCOCC1)c1ccc(F)cc1,72.6% (active)
16,CCN(CC)C(=O)c1ccc(/C=C/c2c[nH]c3ccccc23)[n+](C)c1,11.1% (inactive)
17,COCCN=c1scc(-c2cc(OC)c(OC)c(OC)c2)n1/N=C/c1c(C)[nH]c2ccccc12,72.2% (active)
18,CN(Cc1ccccc1)C(=O)c1cccc(N2C(=O)NC3CC2(C)Oc2ccccc23)c1 (stereo unspecified),54% (active)
19,COc1cc2c3nnc(-c4ccc(F)cc4)c-3cn(Cc3ccc(C)cc3)c2cc1OC,3.15% (inactive)
20,Cc1ccc(NC(=O)COc2ccc(/C=N/NC(=O)CSCc3ccccc3)cc2)cc1,58.9% (active)
21,CCCCOC(=O)Nc1nnc(C(C)C)s1,617% (active)
22,O=C(O)C1=C[C@H](c2ccccc2)C[C@H](OCc2ccc(CO)cc2)O1,1.76% (inactive)
23,CC(C)(C)c1cc(NCc2ccccn2)n2ncc(-c3ccc(Cl)cc3)c2n1,7.76% (inactive)

row,SMILES,activation
1,C(=N\c1nc2ccccc2n1CCN1CCOCC1)/c1cccs1,2.67% (inactive)
2,O=C([O-])c1ccccc1-[n+]1c(-c2ccccc2)cc(-c2ccccc2)cc1-c1ccccc1,7.07% (inactive)
3,COc1ccc(Nc2cc(C)nc3ccc(OC)cc23)cc1,4.34% (inactive)
4,CN(/N=C/c1ccc(-c2ccc([N+](=O)[O-])cc2)o1)c1ccccc1,30.8% (active)
5,CCN1C/C(=C/c2ccc(N3CCOCC3)cc2)C(=O)/C(=C/c2ccc(N3CCOCC3)cc2)C1,4.14% (inactive)
6,Cc1cc(C=C2C(=O)CCCC2=O)c(C)n1-c1ccccc1,3.1% (inactive)
7,CCOC(=O)C(C(=O)Nc1cccc(C)n1)C1CCCCC1 (stereo unspecified),7.01% (inactive)
8,Cc1ccc2nc(/C(C#N)=C/c3ccc(-c4ccccc4C(=O)O)o3)[nH]c2c1,12.9% (active)
9,O=C(COC(=O)c1ccc(O)cc1)Nc1ccc2c(c1)OCCO2,78.5% (active)
10,Cc1c(N=C2N=C(NC(=O)Nc3ccc(Cl)cc3)c3ccccc32)c(=O)n(-c2ccccc2)n1C,58.8% (active)
11,N#C/C(=C/c1ccc(N2CCCCC2)o1)C(=O)Nc1ccc2ccccc2c1,171% (active)
12,Cc1cc(C)c[n+](-c2[nH]c(=O)sc2/C=N/NC([S-])=Nc2ccccc2)c1,-0.42% (inactive)
13,CCN(CC)c1ccc(/C=C(\C#N)C(=O)c2ccc(Br)cc2)cc1,3.52% (inactive)
14,COC(=O)c1c(NC(=O)c2ccnn2C)sc(C)c1C,5.98% (inactive)
15,Cc1ccc[n+](-c2nc([O-])sc2C=O)c1,64.2% (active)
16,Cc1ncc(CO)c2cc(-c3nnc(Nc4ccc5c(c4)OCO5)s3)c(=O)oc12,70% (active)
17,CCc1ccc(Nc2n[n+](-c3ccccc3)c(-c3ccc(N(CC)CC)cc3)s2)cc1,5.32% (inactive)
18,C[C@H](CO)N1C[C@H](C)[C@@H](CN(C)C(=O)Nc2ccccc2)Oc2ccc(NC(=O)Nc3ccc4c(c3)OCO4)cc2C1=O,9.67% (inactive)
19,COc1cccc2c1C(=O)c1c(O)c3c(c(O)c1C2=O)CC(O)(C(C)=NNC(=O)c1ccc(Cl)c(Cl)c1)CC3OC1CC(N)C(O)C(C)O1 (stereo unspecified),5.43% (inactive)
20,Cn1c(=O)c(NC2CCCCC2)c2c3c(cccc31)C(=O)c1ccccc1-2,9.43% (inactive)
21,Cc1ccc(C(=O)NCC(=O)OCC(=O)N(CC(C)C)c2c(N)n(Cc3ccccc3)c(=O)[nH]c2=O)cc1,8.28% (inactive)
22,COc1ccc(C(=O)OC/C(O)=C(\C#N)c2nc3ccccc3[nH]2)cc1S(=O)(=O)N1CCOCC1,-0.63% (inactive)
23,CCOCCCn1c(=NC(=O)c2cccs2)c(C#N)cc2c(=O)n3cccc(C)c3nc21,19% (active)

row,SMILES,activation
1,C=CCNC(=O)NC(=O)COC(=O)CC(NC(N)=O)c1ccc(Cl)cc1 (stereo unspecified),154% (active)
2,Cc1ccccc1N1C(=O)c2cccc3c(N(C)CCO)ccc(c23)C1=O,11.1% (inactive)
3,COc1ccc2noc3c2c1C(=O)c1ccccc1-3,3.9% (inactive)
4,CC1(C)c2[nH]c3ccccc3c2C[C@H]2C(=O)N(Cc3ccc(F)cc3)C(=O)N21,6.36% (inactive)
5,CN1CC=C2C(C#N)=C(N)C(C#N)(C#N)[C@H](c3cccs3)[C@H]2C1,13.3% (active)
6,COc1cc(OC)c(OC)cc1/C=C/C(=O)c1ccc(NS(=O)(=O)c2ccc(C)cc2)cc1,8.63% (inactive)
7,Cn1c(-c2ccc(C=O)s2)nc2c3ccccc3c3ccccc3c21,25.8% (active)
8,CN1CCS/C1=C/C=C1\SC(=S)N(CC(=O)O)C1=O,122% (active)
9,COc1ccc(-c2ccc(C3C(C#N)=C(N)Oc4n[nH]c(C)c43)o2)cc1 (stereo unspecified),53.6% (active)
10,CC(=O)Nc1sc(/C(C#N)=C\c2cccc(Cl)c2)nc1-c1ccc(C)cc1,49.1% (active)
11,COc1ccc(N=C2NC(=O)S/C2=C\c2ccc(N(C)C)cc2)cc1,54.9% (active)
12,O=C(N/N=C/c1sc(N2CCOCC2)nc1-c1ccccc1)c1cccc(S(=O)(=O)N2CCCC2)c1,3.15% (inactive)
13,Cn1nccc1NC(=O)Nc1cccc(Cl)c1Cl,51.6% (active)
14,Cc1cccc(C)c1NC(=O)CN(C1CCCCC1)S(C)(=O)=O,9.63% (inactive)
15,CC1(C)NC(=O)N(CCCCOc2ccc(Cl)cc2)C1=O,0.92% (inactive)
16,C=CCOc1ccc(C2C(C(=O)c3cccs3)=C(O)C(=O)N2c2nnc(C)s2)cc1 (stereo unspecified),15.5% (active)
17,CCO/C=C1\N=C(c2ccc(F)cc2)OC1=O,4.72% (inactive)
18,CCOc1ccc(C(=O)NCC(=O)Nc2ncccc2C)cc1OCC,16.6% (active)
19,CCOc1ccccc1-c1c2cc(O)c(=O)cc-2oc2cc(O)c(O)cc12,8.3% (inactive)
20,CSCC(C)N1CCC(n2nccc2NC(=O)CCCc2ccccc2)CC1 (stereo unspecified),162% (active)
21,COc1ccc(C(=O)/C=C/c2ccc(N(C)C)cc2)c(OC)c1,7.89% (inactive)
22,CC(=O)Nc1ccc(N2C(=O)CSC2c2ccc(F)cc2)cc1 (stereo unspecified),81.7% (active)
